Assay results of several laboratories.
Compare with care: the assays were run in different laboratories.
Organism: Pichia kudriavzevii
Observed: microbial growth

CC1(C)CC[C@]2(C(=O)O)CC[C@]3(C)C(=CC[C@@H]4[C@@]5(C)CC[C@H](O)C(C)(C)[C@@H]5CC[C@]43C)[C@@H]2C1
MIC (broth dilution; ATCC6258; 48 h): 500 µg/mL

CCCCCN1CCN(CC(O)(Cn2cncn2)c2ccc(F)cc2F)CC1 (stereo not shown)
MIC (broth dilution; ATCC6258; 48 h): > 31.3 µg/mL

C[C@@H]1[C@H](O)[C@@H](C)/C=C/C=C/C=C/C=C/C=C/C=C/C=C/[C@H](O[C@@H]2O[C@H](C)[C@@H](O)[C@H](N)[C@@H]2O)C[C@@H]2O[C@](O)(C[C@@H](O)C[C@@H](O)[C@H](O)CC[C@@H](O)C[C@@H](O)CC(=O)O[C@H]1C)C[C@H](O)[C@H]2C(=O)O
MIC (ATCC6258): 1.25 µg/mL

C=C(C)[C@@H]1CC[C@]2(C)CC[C@]3(C)[C@H](CC[C@@H]4[C@@]5(C)CC[C@H](O)C(C)(C)[C@@H]5CC[C@]43C)[C@@H]12
MIC (broth dilution; ATCC6258; 48 h): 250 µg/mL

CCCCCCOc1c(OC)cc(NC(C)CCCN)c2nc(C(C)(C)C)cc(C)c12 (stereo not shown)
MIC (ATCC6258): 5 µg/mL

C[C@@H]1[C@H](O)[C@@H](C)/C=C/C=C/C=C/C=C/C=C/C=C/C=C/[C@H](O[C@@H]2O[C@H](C)[C@@H](O)[C@H](N)[C@@H]2O)C[C@@H]2O[C@](O)(C[C@@H](O)C[C@@H](O)[C@H](O)CC[C@@H](O)C[C@@H](O)CC(=O)O[C@H]1C)C[C@H](O)[C@H]2C(=O)O
MIC: 0.5 µM

OC(CNCCN1CCOCC1)(Cn1cncn1)c1ccc(F)cc1F (stereo not shown)
MIC (broth dilution; ATCC6258; 48 h): > 31.3 µg/mL

CCCCCCCOc1c(OC)cc(NC(C)CCCNC(=O)C(N)C(C)CC)c2nc(C(C)(C)C)ccc12 (stereo not shown)
MIC (ATCC6258): 10 µg/mL

CCCCCCCCCCCN1CCNCC1
MIC (broth dilution; ATCC6258; 48 h): 7.8 µg/mL

C[C@@H]1[C@H](O)[C@@H](C)/C=C/C=C/C=C/C=C/C=C/C=C/C=C/[C@H](O[C@@H]2O[C@H](C)[C@@H](O)[C@H](N)[C@@H]2O)C[C@@H]2O[C@](O)(C[C@@H](O)C[C@@H](O)[C@H](O)CC[C@@H](O)C[C@@H](O)CC(=O)O[C@H]1C)C[C@H](O)[C@H]2C(=O)O
MIC (broth dilution; ATCC6258): 0.5 µg/mL
